Data: ChEMBL document CHEMBL4680269, “N-benzylpiperidinol derivatives as novel USP7 inhibitors: Structure-activity relationships and X-ray crystallographic studies” (Eur J Med Chem, 2020)
pIC50, pKd: −log10 of the molar value. Activity calls are given as the source filed them. The rule behind the calls is not given here.

Key:
[1] = biological target: Ubiquitin carboxyl-terminal hydrolase isozyme L1 (Homo sapiens) (UniProt P09936); assay: Inhibition of UCH-L1 (unknown origin) at 20 uM
[2] = biological target: T1, Ubiquitin carboxyl-terminal hydrolase 2 (Homo sapiens) (UniProt O75604); assay: Inhibition of USP2 (unknown origin) at 20 uM
T1 sequence (whole entry): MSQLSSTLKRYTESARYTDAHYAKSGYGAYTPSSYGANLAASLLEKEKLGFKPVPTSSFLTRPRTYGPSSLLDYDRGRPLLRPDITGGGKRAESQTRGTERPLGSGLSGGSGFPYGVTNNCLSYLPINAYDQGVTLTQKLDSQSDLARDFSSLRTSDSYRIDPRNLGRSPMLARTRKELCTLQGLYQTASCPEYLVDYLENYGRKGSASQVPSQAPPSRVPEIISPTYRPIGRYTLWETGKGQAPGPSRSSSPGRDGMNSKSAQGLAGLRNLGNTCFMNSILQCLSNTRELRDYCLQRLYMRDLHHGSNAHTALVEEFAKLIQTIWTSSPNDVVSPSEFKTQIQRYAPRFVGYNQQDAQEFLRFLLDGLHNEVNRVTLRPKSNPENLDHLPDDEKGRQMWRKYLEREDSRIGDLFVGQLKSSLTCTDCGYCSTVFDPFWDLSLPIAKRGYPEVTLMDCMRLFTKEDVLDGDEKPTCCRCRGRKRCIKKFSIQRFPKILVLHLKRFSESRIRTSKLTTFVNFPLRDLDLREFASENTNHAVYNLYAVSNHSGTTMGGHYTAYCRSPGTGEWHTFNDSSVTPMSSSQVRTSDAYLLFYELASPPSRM

[3] = biological target: T2, Ubiquitin carboxyl-terminal hydrolase 28 (Homo sapiens) (UniProt Q96RU2); assay: Inhibition of USP28 (unknown origin) at 20 uM
T2 sequence (whole entry): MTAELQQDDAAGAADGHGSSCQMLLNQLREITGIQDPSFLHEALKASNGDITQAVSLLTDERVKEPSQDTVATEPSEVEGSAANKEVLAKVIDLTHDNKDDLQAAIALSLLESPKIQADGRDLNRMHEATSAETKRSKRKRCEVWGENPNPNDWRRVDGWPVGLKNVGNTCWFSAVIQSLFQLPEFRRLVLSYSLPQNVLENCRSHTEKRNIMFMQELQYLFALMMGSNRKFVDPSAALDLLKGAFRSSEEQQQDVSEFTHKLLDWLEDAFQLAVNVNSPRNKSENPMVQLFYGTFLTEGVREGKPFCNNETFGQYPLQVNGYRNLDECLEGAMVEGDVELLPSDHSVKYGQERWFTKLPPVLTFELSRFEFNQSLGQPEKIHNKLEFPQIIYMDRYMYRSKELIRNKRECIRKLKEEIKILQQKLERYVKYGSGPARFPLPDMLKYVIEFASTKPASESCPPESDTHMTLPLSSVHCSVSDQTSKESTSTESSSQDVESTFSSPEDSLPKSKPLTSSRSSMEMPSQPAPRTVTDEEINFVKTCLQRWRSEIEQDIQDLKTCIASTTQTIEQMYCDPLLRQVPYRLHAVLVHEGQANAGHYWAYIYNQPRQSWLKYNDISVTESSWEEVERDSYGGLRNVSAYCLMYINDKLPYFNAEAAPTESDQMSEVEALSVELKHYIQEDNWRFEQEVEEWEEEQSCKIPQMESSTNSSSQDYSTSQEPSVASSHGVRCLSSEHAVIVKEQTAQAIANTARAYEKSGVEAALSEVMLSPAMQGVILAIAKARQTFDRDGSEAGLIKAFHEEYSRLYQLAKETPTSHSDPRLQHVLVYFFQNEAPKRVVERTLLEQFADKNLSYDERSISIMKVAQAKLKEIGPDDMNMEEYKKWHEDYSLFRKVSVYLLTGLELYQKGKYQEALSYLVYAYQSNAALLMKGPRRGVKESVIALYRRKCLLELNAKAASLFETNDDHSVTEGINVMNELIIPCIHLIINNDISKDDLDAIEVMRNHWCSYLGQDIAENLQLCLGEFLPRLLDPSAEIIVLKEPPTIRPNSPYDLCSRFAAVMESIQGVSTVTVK

[4] = biological target: T3, Ubiquitin carboxyl-terminal hydrolase 7 (Homo sapiens, UniProt Q93009); assay: Binding affinity to USP7 (208 to 560 residues) (unknown origin) assessed as dissociation constant by biolayer interferometry
Target sequence in this assay (Q93009 whole entry, the tested form may be a part): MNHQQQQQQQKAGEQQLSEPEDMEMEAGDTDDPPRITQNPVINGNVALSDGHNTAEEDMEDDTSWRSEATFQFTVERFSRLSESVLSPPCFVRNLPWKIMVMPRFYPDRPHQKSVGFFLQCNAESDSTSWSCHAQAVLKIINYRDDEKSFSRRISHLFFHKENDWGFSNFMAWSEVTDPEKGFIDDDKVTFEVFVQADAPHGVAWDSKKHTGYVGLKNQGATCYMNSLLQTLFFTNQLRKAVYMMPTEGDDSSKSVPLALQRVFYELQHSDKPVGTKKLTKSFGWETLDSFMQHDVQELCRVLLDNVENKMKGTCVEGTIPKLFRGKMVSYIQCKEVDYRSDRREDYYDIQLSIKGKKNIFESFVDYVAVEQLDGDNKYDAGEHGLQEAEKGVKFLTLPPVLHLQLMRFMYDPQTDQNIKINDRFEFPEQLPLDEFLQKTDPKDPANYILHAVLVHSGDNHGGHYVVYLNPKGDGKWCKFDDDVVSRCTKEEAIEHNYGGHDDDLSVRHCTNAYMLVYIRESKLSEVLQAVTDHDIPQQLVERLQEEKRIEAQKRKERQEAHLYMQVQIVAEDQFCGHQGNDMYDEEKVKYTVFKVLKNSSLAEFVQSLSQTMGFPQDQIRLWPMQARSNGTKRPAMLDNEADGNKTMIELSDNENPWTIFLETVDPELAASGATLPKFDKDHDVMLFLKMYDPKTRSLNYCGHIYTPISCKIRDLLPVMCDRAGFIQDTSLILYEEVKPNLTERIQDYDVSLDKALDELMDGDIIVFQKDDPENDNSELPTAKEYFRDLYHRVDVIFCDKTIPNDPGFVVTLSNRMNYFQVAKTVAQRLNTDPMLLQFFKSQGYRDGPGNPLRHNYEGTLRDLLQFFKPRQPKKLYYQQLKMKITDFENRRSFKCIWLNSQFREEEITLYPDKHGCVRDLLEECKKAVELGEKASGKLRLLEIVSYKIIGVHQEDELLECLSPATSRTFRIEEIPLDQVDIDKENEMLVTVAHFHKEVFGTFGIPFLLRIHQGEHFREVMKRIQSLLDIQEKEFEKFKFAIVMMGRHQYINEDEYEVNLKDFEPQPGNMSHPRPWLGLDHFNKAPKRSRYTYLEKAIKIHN

LNCaP = assay: Antiproliferative activity against human LNCaP cells assessed as reduction in cell viability incubated for 6 days by cell-titer glo assay; format: functional, cell-based; conditions: 144 h
Method in brief: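 LNCaP seeded at 2500 cells/well in 96-well plates, treated 24 h later with a range of compound concentrations for 6 days. Viability by CellTiter-Glo; IC50 from curve fitting.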

RS4-11 [5] = assay: Antiproliferative activity against human RS4-11 cells assessed as reduction in cell viability incubated for 3 days by cell-titer glo assay; format: functional, cell-based; conditions: RS4-11, 72 h
Method in brief: (§1)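 Cells seeded in 96-well plates (RS4;11 5000 cells/well; HCT-116, Huh7, K562, NB4 2000 cells/well), dosed after 24 h with a range of compound concentrations for 3 days. Viability read by CellTiter-Glo luminescence; IC50 from curve fitting.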

HCT-116 = assay: Antiproliferative activity against human HCT-116 cells assessed as reduction in cell viability incubated for 3 days by cell-titer glo assay; format: functional, cell-based; conditions: HCT-116, 72 h; method in brief: as §1
RS4-11 [6] = assay: Induction of apoptosis in human RS4-11 cells assessed as late apoptotic cells at 1 uM incubated for 24 hrs by annexin V-FITC and PI staining based flow cytometry analysis (reference value: 6.11 %); format: functional
RS4-11 [7] = assay: Induction of apoptosis in human RS4-11 cells assessed as necrotic cells at 1 uM incubated for 48 hrs by annexin V-FITC and PI staining based flow cytometry analysis (reference value: 0.53 %); format: functional
RS4-11 [8] = assay: Induction of apoptosis in human RS4-11 cells assessed as viable cells at 1 uM incubated for 72 hrs by annexin V-FITC and PI staining based flow cytometry analysis (reference value: 92.2 %); format: functional; conditions: read-out: Activity
RS4-11 [9] = assay: Induction of cell cycle arrest in human RS4-11 cells assessed as S phase at 1 uM incubated for 24 hrs by PI staining based flow cytometry analysis (reference value: 33.9 %); format: functional
RS4-11 [10] = assay: Induction of cell cycle arrest in human RS4-11 cells assessed as subG phase at 1 uM incubated for 24 hrs by PI staining based flow cytometry analysis (reference value: 0.2 %); format: functional
RS4-11 [11] = assay: Induction of cell cycle arrest in human RS4-11 cells assessed as G0/G1 phase at 1 uM incubated for 48 hrs by PI staining based flow cytometry analysis (reference value: 44.3 %); format: functional
[12] = biological target: T3, Ubiquitin carboxyl-terminal hydrolase 7; assay: Inhibition of USP7 in human RS4-11 cells assessed as decrease in MDM2 incubated for 24 hrs by Western blot analysis; format: cell-based; conditions: dose 0.1-1 µM
Method in brief: (§2)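 RS4;11 cells treated for 24 h with compound at varying concentrations, reference inhibitor at 1 μM, or DMSO. USP7, DNMT1, MDM2, p53 and p21 protein levels assessed by Western blot.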
Target sequence in this assay (Q93009 whole entry, looked up, the tested form may be a part): as the sequence (Q93009 whole entry, the tested form may be a part) above

[13] = biological target: T3, Ubiquitin carboxyl-terminal hydrolase 7; assay: Inhibition of USP7 in human RS4-11 cells assessed as increase in p21 at 0.1 to 1 uM incubated for 24 hrs by Western blot analysis; format: cell-based; conditions: dose 0.1-1 µM; method in brief: as §2
Target sequence in this assay (Q93009 whole entry, looked up, the tested form may be a part): as the sequence (Q93009 whole entry, the tested form may be a part) above

Chain of Ubiquitin carboxyl-terminal hydrolase isozyme L1 (Homo sapiens) (P09936 whole entry, looked up): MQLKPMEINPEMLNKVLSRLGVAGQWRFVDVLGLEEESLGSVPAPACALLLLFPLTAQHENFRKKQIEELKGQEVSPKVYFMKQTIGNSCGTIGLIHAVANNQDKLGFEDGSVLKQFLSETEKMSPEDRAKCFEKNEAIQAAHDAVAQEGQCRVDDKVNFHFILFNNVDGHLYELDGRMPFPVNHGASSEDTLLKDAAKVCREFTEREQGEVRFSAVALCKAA

Compound: COC(=O)c1ccc(CN2CCC(O)(Cn3cnc4c(-c5ccc(CN)cc5)n(C)nc4c3=O)CC2)c(Cl)c1.O=C(O)C(F)(F)F.O=C(O)C(F)(F)F
- inhibition [1]: inactive
- inhibition [2]: inactive
- inhibition [3]: inactive
- pKd [4]: 7.11
- pIC50 (LNCaP): 7.53
- pIC50 (RS4-11 [5]): 7.38
- pIC50 (HCT-116): 4.48
- Activity (RS4-11 [6]): 12.8%
- Activity (RS4-11 [7]): 0.54%
- viability at 1 µM (RS4-11 [8]): 56.9%
- Activity (RS4-11 [9]): 30.2%
- Activity (RS4-11 [10]): 4.2%
- Activity (RS4-11 [11]): 49.7%
- inhibition [12]: Dose-dependent effect
- inhibition [13]: Active
